# A selection: hits, their analogues and other compounds. The true share with any hit is near 1.3%.
# PME-1 primary – PME-1 inhibitors via competitive probe labeling, primary screen, biochemical, fluorescence polarization, FP-Rh probe, HTS. Protein phosphatase methylesterase 1 (Homo sapiens), Q9Y570. recombinant PME-1. inhibition, % at 5.9 µM. actives 0.53% (n = 320,000). AID 2130, 2009;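 active = inhibition above the campaign mean of all compounds plus 3 SD, cut at about 26% in these data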;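 note: competitive labeling of PME-1 active site by serine hydrolase directed probe; 0% = PME-1 with DMSO and 100% = wells lacking PME-1 enzyme; inhibitors block probe labeling so polarization falls and inhibition rises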
# RBBP9 inhibitor – human RBBP9 inhibitors, primary screen, biochemical, fluorescence polarization, FP-Rh probe, HTS; inhibition, % at 7.94 µM; actives 0.2% (n = 220,000); recombinant RBBP9; Serine hydrolase RBBP9 (Homo sapiens), O75884;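 active = inhibition above the campaign mean of all tested compounds plus 3 SD, cut at about 14% in these data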;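 note: plate controls were DMSO wells with RBBP9 for no effect and wells lacking RBBP9 protein for full effect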
#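 Material: RBBP9 protein. Amount: RBBP9 at 2.5 µM in dispensed solution, before mixing. Schedule: 30 min then 45 min, 25 °C. Medium: Tris buffer pH 8.0, NaCl, Pluronic. Measured by: fluorescence polarization. Measure: percent inhibition from mP, scaled between DMSO and no-protein wells. Replication: one well per compound.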
# LYPLA2 inh – LYPLA2 inhibitors, primary screen, counter-screen for PME1 inhibitor project, biochemical, fluorescence polarization, FP-Rh probe ABPP; Acyl-protein thioesterase 2 (Homo sapiens), O95372; recombinant LYPLA2; inhibition, % at 5.9 µM; actives 0.38% (n = 320,000); AID 2177, 2009;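 active = inhibition above the screen-wide mean plus 3 SD, limit set per campaign, cut at about 26% in these data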;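 note: 0% = LYPLA2 with DMSO and 100% = wells lacking LYPLA2 enzyme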
# Fam108B counter – mouse Fam108B serine hydrolase inhibitors, primary screen, counter-screen for RBBP9 inhibitor project, biochemical, fluorescence polarization; recombinant Fam108B, FP-Rh probe fluorescence polarization; inhibition, % at 9.51 µM; actives 0.33% (n = 300,000);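 active = inhibition above the screen mean inhibition plus 3 SD, computed separately per campaign, cut at about 18% in these data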;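 note: inhibitors lower polarization as less probe binds the enzyme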
# PAD4 inh – human PAD4 inhibitors, primary screen, biochemical, fluorescence polarization, 1536-well format; Protein-arginine deiminase type-4 (Homo sapiens), Q9UM07; recombinant PAD4, RCA probe fluorescence polarization; inhibition, % at 6.36 µM; actives 0.41% (n = 330,000);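 active = percent inhibition above a cutoff equal to the mean of all tested compounds plus 3 SD, cut at about 15% in these data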;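 note: 0% = PAD4 with RCA probe and DMSO and 100% = probe without PAD4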
# Target sequence (Q9UM07 whole entry, looked up): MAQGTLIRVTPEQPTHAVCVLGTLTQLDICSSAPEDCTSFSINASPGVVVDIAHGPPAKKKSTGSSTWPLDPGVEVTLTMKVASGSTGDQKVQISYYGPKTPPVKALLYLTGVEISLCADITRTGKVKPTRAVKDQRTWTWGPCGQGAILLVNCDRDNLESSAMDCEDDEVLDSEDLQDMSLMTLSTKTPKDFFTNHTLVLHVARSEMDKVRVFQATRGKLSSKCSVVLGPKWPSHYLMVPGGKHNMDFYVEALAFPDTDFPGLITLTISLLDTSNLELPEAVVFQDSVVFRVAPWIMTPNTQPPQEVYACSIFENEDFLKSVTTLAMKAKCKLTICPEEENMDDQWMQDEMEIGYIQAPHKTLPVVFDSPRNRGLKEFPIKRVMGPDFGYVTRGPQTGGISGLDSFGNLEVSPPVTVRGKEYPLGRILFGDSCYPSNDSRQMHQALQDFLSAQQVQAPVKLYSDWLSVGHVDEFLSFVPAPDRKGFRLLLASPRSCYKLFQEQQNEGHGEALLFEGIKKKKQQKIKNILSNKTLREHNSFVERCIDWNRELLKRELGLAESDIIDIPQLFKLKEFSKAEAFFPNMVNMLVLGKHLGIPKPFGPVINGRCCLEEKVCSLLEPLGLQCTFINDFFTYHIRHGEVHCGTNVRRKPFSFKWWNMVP
# LYPLA1 counter – LYPLA1 inhibitors, primary screen, counter-screen for PME1 inhibitor project, biochemical, fluorescence polarization, FP-Rh probe ABPP; Acyl-protein thioesterase 1 (Homo sapiens), O75608; recombinant LYPLA1; inhibition, % at 5.9 µM; actives 0.16% (n = 320,000); AID 2174, 2009;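 active = inhibition above the mean of all tested compounds plus 3 SD, set per campaign, cut at about 14% in these data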;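 note: inhibitors block serine hydrolase probe labeling of LYPLA1 so polarization falls; 0% = enzyme with DMSO and 100% = wells lacking LYPLA1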
# Fam108b confirm – mouse Fam108b serine hydrolase inhibitors, confirmation, counter-screen for RBBP9 inhibitor project, biochemical, fluorescence polarization, triplicate; inhibition, % at 9.51 µM; actives 44% (n = 930); shares compounds with Fam108B counter; recombinant Fam108b, FP-Rh probe fluorescence polarization;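 active = inhibition above a limit from the primary screen, the mean over all compounds plus 3 SD, cut at about 19% in these data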;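 note: 0% = median of active Fam108b wells and 100% = catalytically dead S170A mutant; inhibitors free the probe so polarization falls as inhibition rises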
# Fam108b ABPP HTS – inhibition of mouse Fam108b by HTS hits, late-stage follow-up, biochemical, gel-based ABPP, soluble recombinant form; inhibition, % at 20 µM; fluorophosphonate probe; actives 44% (n = 260); shares compounds with Fam108B counter; in the data active = inhibition above about 40%
# * marks the source's active call; other numbers are inactive results; . = not tested or not shown.
SMILES,PME-1 primary,RBBP9 inhibitor,LYPLA2 inh,Fam108B counter,PAD4 inh,LYPLA1 counter,Fam108b confirm,others
COc1cc(/C=N/NC(=O)c2cc3c(ccc4ccccc43)o2)cc(OC)c1O,34*,.,3,27*,2,-2,20*,
CC(=O)NCCc1ccc(S(=O)(=O)Nc2ccc3c(c2)OCCO3)cc1,3,.,2,-2,5,0,.,
Clc1ccc2[nH]c3c(c2c1)CCc1cn[nH]c1-3,40*,-10,12,22*,-2,-6,12,
COc1ccccc1NC(=O)Nc1nc(CC(=O)Nc2ccc(F)c(F)c2)cs1,-23,.,-32,20*,-6,-28,-18,
O=C(/C=C/c1ccc(Cl)c([N+](=O)[O-])c1)Nc1ccc(N2CCCC2)cc1,4,-4,-2,0,-9,0,.,
CCOc1ccc2nc(N3C(=O)/C(=C/c4ccccc4)NC3=S)sc2c1,23,-4,-6,20*,3,6,12,
O=C1c2c(O)cccc2Cc2cccc(O)c21,37*,.,2,22*,-7,-20,43*,
N=C1/C(=C\c2ccc(-c3cc(Cl)cc(Cl)c3)o2)C(=O)N=C2SC=C(c3ccccc3)N12,23,-3,-8,5,-16,-5,.,
COc1ccc(C(=O)Nc2nc3cc4c(cc3s2)OCO4)c(OC)c1,-46,-7,5,3,2,2,.,
COc1ccc(OC)c(C(C(=O)NC2CCCCC2)N(Cc2ccco2)C(=O)c2ccccn2)c1 (configuration not stated),1,.,4,3,-1,1,.,
COc1ccc(N2CC(C(=O)NCCc3ccc(Cl)cc3)CC2=O)cc1 (configuration not stated),-2,.,1,1,2,2,.,
N#Cc1c(SCC(=O)Nc2nncs2)sc2c(O)cc(=O)[nH]c12,-35,.,-2,32*,-14,-8,6,
Cc1cccc(N/C=C/c2onc(C)c2[N+](=O)[O-])c1,0,1,-3,-5,-3,0,.,
O=C1C2=C(Nc3ccccc3SC2c2ccco2)c2ccccc21 (configuration not stated),29*,-1,8,31*,2,-5,9,
COc1ccc(-c2nc(SCC(=O)NCc3ccco3)c(-c3ccccc3)[nH]2)cc1OC,7,3,-5,20*,-5,-1,-3,
O=C(c1cc(Br)c[nH]1)N1CCSCC1,-5,.,-7,-2,-5,2,.,
Cc1nc2ccccc2c(=O)n1/N=C/C=C/c1ccccc1,1,-1,6,24*,-1,0,83*,
O=c1c2[nH]cnc2n(-c2cccc(Br)c2)c(=O)n1Cc1ccccc1,-3,.,6,-4,-1,-4,.,
Cc1ccc(NC(=O)NCc2cccn2C)cc1C,-8,.,4,0,3,-3,.,
Cc1[nH]n(-c2ccccc2)c(=O)c1N=Nc1c(O)cc(S(=O)(=O)N(C)C)c2ccccc12,54*,.,6,75*,-8,-1,89*,Fam108b ABPP HTS=0
CN(C)S(=O)(=O)c1cccc(N=C2NN=C(c3ccccc3)CS2)c1,10,-5,0,3,0,-5,.,
CCNc1nc(NCC)n2c(SCC(=O)N(CC)C3CCCCC3)nnc2n1,0,-8,-4,11,1,-3,.,
CCc1ccc(S(=O)(=O)/N=C2\C=C(Nc3ccc(C(=O)O)cc3)C(=O)c3ccccc32)cc1,30*,.,18,58*,69*,10,74*,Fam108b ABPP HTS=0
Cc1nc2ccccc2n1CCC(=O)O,-4,-7,4,1,-3,1,.,
Oc1ccc(C2Nc3cccc4cccc(c34)N2)c(O)c1,64*,-2,18,67*,-4,3,45*,Fam108b ABPP HTS=65*
SMILES,PME-1 primary,RBBP9 inhibitor,LYPLA2 inh,Fam108B counter,PAD4 inh,LYPLA1 counter,Fam108b confirm,others
COc1cc(OC)c(NC(=O)Nc2ccc(OC)c(OC)c2)cc1Cl,-6,4,0,-6,0,-2,.,
NC(=O)c1sc2nc3c(c(-c4ccco4)c2c1N)CCC3,12,-4,4,11,1,-4,.,
O=C(COc1ccc(Br)cc1)N/N=C1/SCC(=O)N1Cc1ccccc1,4,-4,12,5,1,2,.,
COc1ccc(-c2nc(-c3ccccc3)c(-c3cc([N+](=O)[O-])ccc3C)[nH]2)cc1O,39*,-5,1,28*,-5,-4,11,
CSCCC(NC(=O)c1ccccc1Cl)C(=O)N(C)CC(=O)Nc1ccc(N2CCOCC2)cc1 (configuration not stated),4,.,-2,0,0,-6,.,
COc1ccc2c(c1)cc(C(=O)N/N=C/c1c(O)c(C(=O)O)cc3ccccc13)n2C,49*,.,13,43*,-8,4,17,
CCOc1ccc(NC(=O)CN(C)C(=O)CC(NC(=O)c2ccccc2)c2ccccc2)cc1OCC (configuration not stated),6,.,0,-4,1,5,.,
CCCn1ccnc1SCC(=O)Nc1c(C)n(C)n(-c2ccccc2)c1=O,5,.,3,.,2,0,.,
Nc1c(S(=O)(=O)O)cc(NC(=O)c2ccccc2)c2c1C(=O)c1ccccc1C2=O,54*,.,16,53*,4,14,50*,
COc1cc(-c2nc(-c3ccc4c(c3)-c3ccccc3S4(=O)=O)c(-c3ccccc3)[nH]2)cc(OC)c1OC,14,-4,-4,29*,-2,-11,4,
COc1ccccc1NC(=O)CSc1nc(N)c(-c2ccccc2)c(=O)[nH]1,3,3,0,-2,-6,0,.,
CCN(CC)c1nc2c3c(nc4c(c3c1C#N)CC(=O)N4c1ccc(Cl)cc1)NC(C)=N2,27*,3,-4,24*,-8,-10,18*,
O=C(O)C1=CC(=C(c2ccc(O)c(C(=O)O)c2)c2ccc(O)c(C(=O)O)c2)C=CC1=O,-55,.,-8,53*,-47,-12,32*,
CN(Cc1nc(-c2cccs2)no1)CC(O)c1ccccc1 (configuration not stated),0,0,-2,0,2,0,.,
Cc1cc(C)nc(SCc2ccc(C(=O)N/N=C/c3cccc(O)c3O)cc2)n1,26*,-6,17,50*,-5,-11,82*,
CCc1cc(C(=O)O)c(NC(=O)/C=C/c2ccc(OC)cc2)s1,-84,-6,7,2,-1,5,.,
O=C(NCc1ccco1)c1sc(=S)n2c1[nH]c(=O)c1ccccc12,16,-5,10,38*,-4,2,34*,Fam108b ABPP HTS=15
Nc1ccc(C#Cc2ccc3sc4ccccc4c(=O)c3c2)cc1,7,.,-7,22*,2,-7,-3,
